Here are results for 15 compounds from ChEMBL document CHEMBL4219116, “Adenosine analogs bearing phosphate isosteres as human MDO1 ligands” (Bioorg Med Chem, 2018).

The ΔTm is the shift of the melting midpoint relative to a reference. A word on the Kd: it is a measure of binding affinity in units of concentration.

The structures appear in SMILES notation. Active and inactive are the calls of the source. The calls are words filed in the database; no cut-off is given here.

For experiment [1], the target named is T1, ADP-ribose glycohydrolase MACROD1 (Homo sapiens) (UniProt Q9BQ69).
T1 sequence (whole entry): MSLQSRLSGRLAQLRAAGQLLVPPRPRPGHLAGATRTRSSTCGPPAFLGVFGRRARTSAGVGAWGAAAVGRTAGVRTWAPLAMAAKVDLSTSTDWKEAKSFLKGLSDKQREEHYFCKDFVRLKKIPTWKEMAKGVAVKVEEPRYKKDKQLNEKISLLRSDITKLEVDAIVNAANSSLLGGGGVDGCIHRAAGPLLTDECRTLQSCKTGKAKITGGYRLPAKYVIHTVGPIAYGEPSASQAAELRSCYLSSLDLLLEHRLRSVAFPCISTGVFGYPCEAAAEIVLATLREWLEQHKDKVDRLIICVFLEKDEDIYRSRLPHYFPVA
Briefly: Inhibition of recombinant human N-terminal His6-tagged MDO1 (58 to 325 residues) expressed in Escherichia coli Rosetta2 (DE3) at 1 mM using mono-biotin-ADP-ribosylated SRPK2 as substrate after 16 hrs by Western blot analysis. Put shortly: (§1)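 Substrate was SRPK2 mono-biotin-ADP-ribosylated by ARTD10. 2 μM substrate, 2 μM MDO1 and 0.8–1 mM compound were incubated 16 h in 25 mM HEPES pH 7.5, 100 mM NaCl. The reaction was stopped with Laemmli buffer at 95 °C for 5 min, then run on SDS-PAGE and blotted. Detection used streptavidin-HRP with chemiluminescence. Readout was qualitative, against SRPK2-alone and no-inhibitor controls.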
A general note: A western blot detects proteins with antibodies after separation by electrophoresis.

Experiment [2] concerns the target T1, ADP-ribose glycohydrolase MACROD1 (Homo sapiens). Description: Binding affinity to human MDO1 assessed as change in melting temperature by DSF method. Put shortly:
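Thermal shift read-out: a hydrophobic reporter dye binds the exposed protein core as the protein denatures with rising temperature. ΔTm is taken as the stabilization by ligand.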
Background: In DSF a fluorescence change marks the thermal transition of the protein.

For experiment [3] the target is unchanged. Description: Inhibition of recombinant human N-terminal His6-tagged MDO1 (58 to 325 residues) expressed in Escherichia coli Rosetta2 (DE3) using mono-biotin-ADP-ribosylated SRPK2 as substrate after 16 hrs by Western blot analysis. In short, it runs like this: as §1
Experiment [4] shares this target. Briefly: Inhibition of recombinant human N-terminal His6-tagged MDO1 (58 to 325 residues) expressed in Escherichia coli Rosetta2 (DE3) at 0.8 mM using mono-biotin-ADP-ribosylated SRPK2 as substrate after 16 hrs by Western blot analysis. Put shortly: as §1
Experiment [5] deals with T2, ADP-ribose glycohydrolase MACROD1 (Homo sapiens, UniProt Q9BQ69).
T2 sequence (Q9BQ69 whole entry): T1 sequence (whole entry)
Briefly: Binding affinity to human MDO1 by ITC. Background: In ITC the heat of successive injections is recorded.

Experiment [6] concerns the target T1, ADP-ribose glycohydrolase MACROD1 (Homo sapiens). Description: Inhibition of recombinant human N-terminal His6-tagged MDO1 (58 to 325 residues) expressed in Escherichia coli Rosetta2 (DE3) at 6.6 mM using mono-ADP-ribosylated SRPK2 as substrate after 1 hr 20 mins by Alphascreen assay. Put shortly: (§2)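 AlphaScreen hydrolysis assay run in quadruplicate, with compound from 6.6 mM to 0.66 μM in half-log dilutions. MDO1 or MDO2 (800 nM final) was added, then mono-ADP-ribosylated SRPK2 (50 nM final), and incubated 1 h 20 min at room temperature. Acceptor/donor beads (5 μg/ml final) were added for 3 h in the dark before reading luminescence.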

Experiment [7] deals with T3, ADP-ribose glycohydrolase MACROD2 (Homo sapiens) (UniProt A1Z1Q3).
T3 sequence (whole entry): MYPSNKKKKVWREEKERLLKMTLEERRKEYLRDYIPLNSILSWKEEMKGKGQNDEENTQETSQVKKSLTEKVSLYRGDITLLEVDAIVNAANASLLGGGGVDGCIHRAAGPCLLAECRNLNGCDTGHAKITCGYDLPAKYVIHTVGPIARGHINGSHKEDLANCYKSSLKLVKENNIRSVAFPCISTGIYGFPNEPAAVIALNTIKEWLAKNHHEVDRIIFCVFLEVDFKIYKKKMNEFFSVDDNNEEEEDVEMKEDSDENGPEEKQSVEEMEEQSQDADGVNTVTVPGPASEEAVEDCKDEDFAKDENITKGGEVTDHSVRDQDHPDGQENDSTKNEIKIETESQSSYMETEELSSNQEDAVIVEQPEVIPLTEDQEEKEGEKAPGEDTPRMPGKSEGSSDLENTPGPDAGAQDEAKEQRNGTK
Briefly: Inhibition of recombinant MDO2 (7 to 243 residues) (unknown origin) expressed in Escherichia coli Rosetta2 (DE3) at 6.6 mM using mono-ADP-ribosylated SRPK2 as substrate after 1 hr 20 mins by Alphascreen assay. In short, it runs like this: as §2

As for `Nc1ncnc2c1ncn2C1OC(CNC(=O)CSc2nnnn2-c2ccccc2)[C@@H](O)[C@H]1O` (single isomer, unassigned), the inhibition entry in experiment [1] is “inactive”.

For the compound `Nc1ncnc2c1ncn2[C@@H]1O[C@H](COP(=O)(O)OP(=O)(O)O)[C@@H](O)[C@H]1O`, the ΔTm in experiment [2] was under 1 °C. In addition, the inhibition entry in experiment [3] was “inactive”.

On to `CCCCNc1c(NC[C@H]2O[C@@H](n3cnc4c(N)ncnc43)[C@H](O)[C@@H]2O)c(=O)c1=O`, for which the inhibition entry in experiment [4] was “inactive”.

Take `Nc1ncnc2c1ncn2[C@@H]1O[C@H](CNc2c(Nc3cccc([N+](=O)[O-])c3)c(=O)c2=O)[C@@H](O)[C@H]1O`: the inhibition result in experiment [4] was “inactive”.

In experiment [5], `Nc1ncnc2c1ncn2[C@@H]1O[C@H](COP(=O)(O)OP(=O)(O)OC[C@@H]2O[C@H](O)[C@@H](O)[C@H]2O)[C@@H](O)[C@H]1O` gave a Kd of 0.9 µM. In addition, the ΔTm in experiment [2] came out at 5 °C. In addition, the inhibition result in experiment [3] is “Active”.

With `Cc1ccc(CNc2c(NC[C@H]3O[C@@H](n4cnc5c(N)ncnc54)[C@H](O)[C@@H]3O)c(=O)c2=O)cc1`, the inhibition entry in experiment [1] was “Active”. The inhibition entry in experiment [6] and in experiment [7] was “inactive” each time.

As for `Nc1ncnc2c1ncn2C1OC(CNC(=O)[C@@H](N)CO)[C@@H](O)C1O` (single isomer, unassigned), the inhibition result in experiment [1] is “inactive”.

As for `Nc1ncnc2c1ncn2C1OC(CNC(=O)[C@H](CC(=O)O)NC(=O)OCC2c3ccccc3-c3ccccc32)[C@@H](O)C1O` (single isomer, unassigned), the inhibition result in experiment [1] is “inactive”.

With `Nc1ncnc2c1ncn2[C@@H]1O[C@H](CNc2c(Nc3cccc(O)c3)c(=O)c2=O)[C@@H](O)[C@H]1O`, the inhibition entry in experiment [4] was “inactive”.

As to `Nc1ncnc2c1ncn2C1OC(CNC(=O)Cc2nnn[nH]2)[C@@H](O)[C@H]1O` (single isomer, unassigned), in experiment [1], the inhibition result is “inactive”.

`Nc1ncnc2c1ncn2[C@@H]1O[C@H](CNc2c(NCc3ccc(F)cc3)c(=O)c2=O)[C@@H](O)[C@H]1O`: the inhibition entry in experiment [4] was “inactive”.

Consider `Nc1ncnc2c1ncn2[C@@H]1O[C@H](COP(=O)(O)O)[C@@H](O)[C@H]1O`, for which the ΔTm in experiment [2] was under 1 °C. The inhibition result in experiment [3] is “inactive”.

For `Nc1ncnc2c1ncn2C1OC(CNC(=O)[C@H](CO)NC(=O)OCC2c3ccccc3-c3ccccc32)[C@@H](O)C1O` (single isomer, unassigned), in experiment [4], the inhibition result is “Active”. For the same compound, the inhibition entry in experiment [6] and in experiment [7] was “inactive” in each case.

`Nc1ncnc2c1ncn2[C@@H]1O[C@H](CNc2c(NCc3ccccc3)c(=O)c2=O)[C@@H](O)[C@H]1O`: the inhibition result in experiment [1] is “inactive”.

With `COc1ccc(CNc2c(NC[C@H]3O[C@@H](n4cnc5c(N)ncnc54)[C@H](O)[C@@H]3O)c(=O)c2=O)cc1`, the inhibition result in experiment [1] is “inactive”.
